Here are results for 46 molecules from ChEMBL document CHEMBL1156003, “A strategy of employing aminoheterocycles as amide mimics to identify novel, potent and bioavailable soluble epoxide hydrolase inhibitors” (Bioorg Med Chem Lett, 2009).

Data set [1] deals with T1, Bifunctional epoxide hydrolase 2 (Homo sapiens, UniProt P34913).
T1 sequence (P34913 whole entry): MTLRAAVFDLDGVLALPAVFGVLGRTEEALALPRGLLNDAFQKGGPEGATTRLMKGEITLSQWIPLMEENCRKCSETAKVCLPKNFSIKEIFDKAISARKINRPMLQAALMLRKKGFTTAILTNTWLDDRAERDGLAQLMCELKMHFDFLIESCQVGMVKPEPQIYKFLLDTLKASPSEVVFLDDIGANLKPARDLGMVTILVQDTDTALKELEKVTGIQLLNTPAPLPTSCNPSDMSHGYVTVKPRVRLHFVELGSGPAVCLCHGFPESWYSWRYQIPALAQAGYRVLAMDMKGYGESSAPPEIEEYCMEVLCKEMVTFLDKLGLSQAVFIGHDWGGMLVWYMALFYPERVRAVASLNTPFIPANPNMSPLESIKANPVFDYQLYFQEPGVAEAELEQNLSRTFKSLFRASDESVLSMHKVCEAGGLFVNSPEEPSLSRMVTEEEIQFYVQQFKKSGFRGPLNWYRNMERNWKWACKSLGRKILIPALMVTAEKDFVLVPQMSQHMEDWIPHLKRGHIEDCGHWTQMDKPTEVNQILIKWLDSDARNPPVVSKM
Briefly: Inhibition of human sEH. Summed up:
(§1)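 Human and rat sEH enzyme inhibition; values from one or two experiments, each in triplicate, within 20% deviation on repeat.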

Data set [2] addresses T2, Bifunctional epoxide hydrolase 2 (Rattus norvegicus, UniProt P80299).
T2 sequence (P80299 whole entry): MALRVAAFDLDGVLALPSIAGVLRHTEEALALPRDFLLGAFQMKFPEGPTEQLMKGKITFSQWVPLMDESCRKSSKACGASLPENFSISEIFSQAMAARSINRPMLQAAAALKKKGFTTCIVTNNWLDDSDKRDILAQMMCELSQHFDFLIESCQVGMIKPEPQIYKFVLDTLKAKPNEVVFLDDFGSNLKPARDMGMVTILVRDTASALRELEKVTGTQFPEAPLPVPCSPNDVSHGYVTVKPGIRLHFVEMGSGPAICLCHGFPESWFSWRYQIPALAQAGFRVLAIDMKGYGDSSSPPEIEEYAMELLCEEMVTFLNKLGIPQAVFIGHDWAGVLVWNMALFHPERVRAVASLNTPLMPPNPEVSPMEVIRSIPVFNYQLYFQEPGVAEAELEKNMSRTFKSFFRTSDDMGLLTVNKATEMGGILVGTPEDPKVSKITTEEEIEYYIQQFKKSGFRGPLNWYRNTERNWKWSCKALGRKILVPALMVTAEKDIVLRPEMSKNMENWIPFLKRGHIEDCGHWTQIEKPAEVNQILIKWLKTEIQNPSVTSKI
Briefly: Inhibition of rat sEH. An outline of the steps: as §1

The nature of data set [3]: Oral bioavailability in rat at 2 mg/kg. Format: ADME, organism-based. The note with it: in vivo. Summed up: (§2)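 Rat PK: dosed at 1 mg/mL in ethanol/PEG/water (20:40:40); IV 1 mg/kg (n = 2), PO 2 mg/kg (n = 3). Blood levels measured by LC/MS/MS after acetonitrile protein precipitation.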
Data set [4] is described as follows: Clearance in rat at 1 mg/kg, iv and 2 mg/kg, po. Format: ADME, organism-based. The note with it: in vivo. Summed up:
as §2

Data set [5] is described as follows: Volume of distribution at steady state in rat at 1 mg/kg, iv and 2 mg/kg, po. The note with it: in vivo, read-out: Vdss. Format: ADME, organism-based. Summed up: as §2
The nature of data set [6]: Half life at steady state in rat at 1 mg/kg, iv and 2 mg/kg, po. The note with it: in vivo. Format: ADME, organism-based. Summed up: as §2
Data set [7] has as its target T1, Bifunctional epoxide hydrolase 2. Briefly: Inhibition of human sEH assessed as DHET production in presence of 10% human serum.
In data set [8] the test system is Plasma. Briefly: Fraction unbound in rat plasma at 0.2 to 25 uM. Format: ADME, cell-free. The note with it: in the assay text read “0.5 to 25 uM” for “0.2 to 25 uM”. An outline of the steps:
(§3)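 Free fraction measured with radiolabeled compound in human and rat plasma, compound at 0.5–25 μM.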

Data set [9] relates to Plasma. Briefly: Fraction unbound in human plasma at 0.2 to 25 uM. Format: ADME, cell-free. The note with it: in the assay text read “0.5 to 25 uM” for “0.2 to 25 uM”. An outline of the steps: as §3

Where only a bound is given, the exact number is not on record here.

For `FC(F)(F)c1ccc(Nc2noc3c(C(F)(F)F)cccc23)cn1`, the results for the IC50 in [1] and in [2] were 74 nM and 3400 nM, respectively.

For the molecule `FC(F)(F)Oc1cccc(Nc2noc3ccccc23)c1`, the IC50 in data set [1] and in [2] was 160 nM each time.

`FC(F)(F)Oc1ccccc1Nc1noc2ccccc12`: the IC50 (commonly the midpoint of a concentration-inhibition curve) in data set [1] is 5200 nM. Take `FC(F)(F)c1ccc(Nc2nsc3ccccc23)cc1`: the IC50 in data set [1] is 2500 nM. For the molecule `FC(F)(F)c1ccc(Nc2noc3cc(-c4ccccc4C(F)(F)F)ccc23)cc1`, the IC50 in data set [1] was 8 nM; in data set [2], 70 nM.

Consider `FC(F)(F)c1ccc(Nc2noc3cc(-c4ccncc4)ccc23)cc1`, for which the IC50 was 58 nM in data set [1] and 19 nM in data set [2]. In data set [1], `c1ccc2cc(Nc3noc4ccccc34)ccc2c1` displayed an IC50 of 1200 nM.

In [1], `c1ccc(CNc2cnc3ccccc3n2)cc1` registered an IC50 above 10000 nM. The molecule `c1ccc(CNc2nc3ccccc3o2)cc1` returned a concentration for half-maximal inhibition (IC50) in [1] above 10000 nM. In the case of `FC(F)(F)c1ccc(Nc2noc3ccc(C(F)(F)F)cc23)cc1`, the IC50 in data set [1] was found to be 40 nM; in data set [2] it was 1500 nM. On to `c1ccc(CNc2nnc(Cc3ccccc3)o2)cc1`, for which, in data set [1], the half-maximal inhibitory concentration (IC50) was above 10000 nM. For `FC(F)(F)c1ccc(Nc2noc3cc(-c4cccc5cnccc45)ccc23)cc1`, the 50% inhibitory concentration (IC50) was determined as 19 nM in [1] and 30 nM in data set [2]. In [1], `c1ccc(CNc2cc(-c3ccccc3)ccn2)cc1` yielded an IC50 above 10000 nM. For the molecule `FC(F)(F)c1ccc(Nc2noc3ccccc23)cc1`, the values for the IC50 in data set [1] and in [2] were 25 nM and 76 nM, respectively.

Turning to `FC(F)(F)c1ccc(Nc2noc3c(-c4ccc5[nH]ccc5c4)cccc23)cc1`, the IC50 was determined as 8 nM in data set [1] and 41 nM in data set [2].

Consider `FC(F)(F)c1ccc(Nc2noc3c(C(F)(F)F)cccc23)nc1`, for which the IC50 in data set [1] and in [2] was above 10000 nM in each case. Turning to `FC(F)(F)c1ccc(CNc2cc(-c3ccccc3)on2)cc1`, the half-inhibitory concentration (IC50) in data set [1] stood at 4700 nM.

On to `FC(F)(F)c1cccc(CNc2cc(-c3ccccc3)ncn2)c1`, for which the IC50 in data set [1] was above 10000 nM. As for `Cc1cccnc1-c1ccc2c(Nc3ccc(C(F)(F)F)cc3)noc2c1`, the values for the IC50 in data set [1] and in data set [2] were 70 nM and 290 nM, respectively. Consider `Fc1ccccc1-c1ccc2c(Nc3ccc(C(F)(F)F)cc3)noc2c1`, for which the IC50 amounted to 91 nM in data set [1] and 55 nM in [2].

Regarding `FC(F)(F)c1ccc(CNc2noc3ccccc23)cc1`, 1200 nM corresponded to half-maximal inhibition in [1] (IC50). Same read-out and setting: the value for `FC(F)(F)c1ccc(Nc2noc3cccnc23)cc1` was 1100 nM.

On to `FC(F)(F)c1ccc(Nc2noc3cc(-c4ccc5[nH]ccc5c4)ccc23)cc1`, for which the values for the IC50 in data set [1] and in data set [2] were 70 nM and 77 nM, respectively. In [1], `c1ccc(CNc2nnc(-c3ccccc3)o2)cc1` registered an IC50 above 10000 nM. Same read-out and setting: with `FC(F)(F)c1nnc(Nc2ccccc2)o1` the figure was 2000 nM; with `c1ccc(CNc2cnc(-c3ccccc3)cn2)cc1`, above 10000 nM; with `FC(F)(F)c1ccc(Nc2cc(-c3ccccc3)on2)cc1`, above 10000 nM. Same read-out and setting: with `FC(F)(F)c1ccc(Nc2noc3cc(C(F)(F)F)ccc23)cc1` the figure was 18 nM; with `c1ccc(CNc2ccc(-c3ccccc3)cn2)cc1`, above 10000 nM. Same read-out and setting: with `FC(F)(F)c1ccc(Nc2noc3ccncc23)cc1` the figure was 340 nM.

Regarding `c1ccc(CNc2nc3ccccc3s2)cc1`, the IC50 in data set [1] is above 10000 nM. For the molecule `FC(F)(F)Oc1ccc(Nc2noc3ccccc23)cc1`, the values for the IC50 in [1] and in [2] were 60 nM and 170 nM, respectively. Regarding `FC(F)(F)c1ccc(Nc2n[nH]c3ccccc23)cc1`, the IC50 in data set [1] is above 10000 nM. Consider `FC(F)(F)c1ccc(Nc2noc3c(C(F)(F)F)cccc23)cc1`, for which the IC50 in data set [1] is 4 nM; in data set [2] it was 127 nM; in data set [7], 1200 nM. For the same molecule, the bioavailability (as a rule, the share of a dose that reaches the circulation, judged against a reference dose that is usually intravenous) in [3] was 98%. The molecule also showed a clearance in data set [4] of 30 mL/min/kg. Further, the Vd in [5] is 7 L/kg. Also, in data set [6], the half-life (in general, the time in which the quantity being followed falls by half) was 5.9 h. In addition, the Fu with Plasma [8] came out at 0.9%; in the data set on Plasma [9], 0.7%.

For `FC(F)(F)c1ccc(Nc2noc3cc(-c4cccnc4)ccc23)cc1`, the IC50 in data set [1] came out at 23 nM; in [2], 20 nM. Molecule `c1ccc(-c2cccc(Nc3noc4ccccc34)c2)cc1` showed a half-maximal inhibitory concentration (IC50) in data set [1] of 960 nM. `FC(F)(F)c1ccc(Nc2noc3c(C(F)(F)F)nccc23)cc1`: the IC50 was determined as 19 nM in [1] and 300 nM in data set [2]. For `c1ccc(-c2ccc(Nc3noc4ccccc34)cc2)cc1` the same measures were 170 nM and 740 nM.

In data set [1], `FC(F)(F)c1ccccc1Nc1noc2ccccc12` showed an IC50 of 960 nM. As to `FC(F)(F)c1ccc(Nc2noc3c(-c4cccc(C(F)(F)F)c4)cccc23)cc1`, the values for the IC50 in data set [1] and in [2] were 10 nM and 130 nM, respectively. Regarding `c1ccc(Cc2nnc(Nc3ccccc3)o2)cc1`, in [1], the IC50 was above 10000 nM. In the case of `FC(F)(F)c1ccc(Nc2noc3c(-c4ccccc4C(F)(F)F)cccc23)cc1`, the results for the IC50 in data set [1] and in data set [2] were 4 nM and 79 nM, respectively. In data set [1], `FC(F)(F)c1ccc(Nc2noc3cnccc23)cc1` showed an IC50 of 31 nM. `FC(F)(F)c1ccc(Nc2noc3ncccc23)cc1` yielded an IC50 in [1] of 27 nM. For the molecule `FC(F)(F)c1ccc(Nc2noc3cc(-c4cccc(C(F)(F)F)c4)ccc23)cc1`, the IC50 in [1] was 470 nM; in data set [2] it was 570 nM. As to `c1ccc2c(Nc3noc4ccccc34)cccc2c1`, the IC50 in data set [1] was 840 nM; in data set [2] it was 4600 nM.
